# Measured values from different studies.
# Protocols differ between the studies behind these lines.
SMILES,tested on,test,test system,setting,quantity,result
Oc1cc2c(cc1O)C(Cc1ccccc1)NCC2 (stereo not shown),,ABTS scavenging,,"10 min, dark",IC50,8.14 µM
C[C@@H]1[C@H](O)[C@@H](C)/C=C/C=C/C=C/C=C/C=C/C=C/C=C/[C@H](O[C@@H]2O[C@H](C)[C@@H](O)[C@H](N)[C@@H]2O)C[C@@H]2O[C@](O)(C[C@@H](O)C[C@@H](O)[C@H](O)CC[C@@H](O)C[C@@H](O)CC(=O)O[C@H]1C)C[C@H](O)[C@H]2C(=O)O,Leishmania donovani,"parasite growth, imaging",THP-1,"20 nM, intracellular, amastigote",inhibition,7%
CCCCCCCCCCCCCCCCCCOc1cccc(CC(=O)OCCC[N+](C)(C)C)c1,NCI-H522,"cell growth or viability, SRB",,10 µM,inhibition,21.8%
CN1CCN(S(=O)(=O)c2ccc(-c3ccc4nncc(Nc5ncc(Cl)cn5)c4c3)cc2)CC1,Leishmania donovani,parasite growth,,"intracellular, amastigote",EC50,0.035 µg/mL
COc1cc(/C=C/C(=O)CC(=O)/C=C/c2ccc(O)c(OC)c2)ccc1O,,ABTS scavenging,,20 min,IC50,165 µg/mL
COc1cccc(C2NCCc3cc(O)c(O)cc32)c1O (stereo not shown),,ABTS scavenging,,"10 min, dark",IC50,8.51 µM
c1ccc(Oc2ccc(Nc3c4c(nc5ccccc35)CCC4)cc2)cc1,Leishmania donovani,"parasite growth, resazurin",,promastigote,IC50,0.6 µM
COc1cccc(C2NCCc3cc(O)c(O)cc32)c1 (stereo not shown),,ABTS scavenging,,"10 min, dark",IC50,11.2 µM
CCCCCCCCCCCCCCCCCCOc1cccc(CC(=O)OCC[N+](C)(C)C)c1,NCI-H522,"cell growth or viability, SRB",,10 µM,inhibition,13.3%
CCCCCCCCCCCCCCCCOP(=O)([O-])OCC[N+](C)(C)C,Leishmania donovani,parasite growth,THP-1,"40 µM, intracellular, amastigote",inhibition,100%
O=C(O)CCC(=O)OCCN(Cc1ccc(Oc2ccc([N+](=O)[O-])cc2)cc1)C(=O)C(Cl)Cl,Leishmania donovani,"parasite growth, resazurin",,"72 h, promastigote",IC50,2.68 µM
Oc1cc2c(cc1O)C(CCc1ccccc1)NCC2 (stereo not shown),,ABTS scavenging,,"10 min, dark",IC50,8.09 µM
CCOc1ccc(Nc2c3c(nc4ccccc24)CCC3)cc1,Leishmania donovani,parasite growth,THP-1,"intracellular, amastigote",IC50,0.592 µM
CCCCCCCCC1NCCc2cc(O)c(O)cc21 (stereo not shown),,ABTS scavenging,,"10 min, dark",IC50,47.5 µM
O=C1O[C@H]([C@@H](O)CO)C(O)=C1O,,"ABTS scavenging, absorbance",,,IC50,62.8 µM
O=C1O[C@H]([C@@H](O)CO)C(O)=C1O,,"ABTS scavenging, absorbance",,dark,IC50,5.42 µg/mL
